Screening data: PubChem, Johns Hopkins Ion Channel Center
TRPC6 inhibitor: mouse TRPC6 channel inhibition; 310,000 compounds, 1.1% hits; Q61143; HEK293-TRPC6, membrane potential dye, ACh-evoked depolarization; stronger effect = lower value; B-score at 10 µM;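 active means B-score under library mean minus 3 SD, initial fluorescence not abnormally high, positive integrated signal ratio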;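 further: B-score derived from integrated fluorescence ratio over the kinetic read; more negative B-score means stronger inhibition of depolarization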
TRPC6 act: activators of mouse TRPC6 channel; AID 2550; B-score at 10 µM; HEK293-TRPC6 membrane potential dye fluorescence; stronger effect = higher value; 310,000 compounds, 0.13% hits;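 active means B-score of the integrated fluorescence ratio above library mean plus 3 SD, and starting fluorescence ratio within library mean plus 5 SD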;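 further: higher score means more depolarization so channel activation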
TRPC4 act: TRPC4 (mouse) channel activation | Q9QUQ5 | HEK293 TRPC4beta/mu-opioid, Fluo4 calcium fluorescence; stronger effect = higher value | B-score at 10 µM | 310,000 compounds, 0.49% hits;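 active means B-score above 5 SD of library B-scores, and initial fluorescence ratio not above library mean plus 5 SD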;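 further: positive B-score marks a calcium rise read as TRPC4 activation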
Target sequence (Q9QUQ5 whole entry, looked up): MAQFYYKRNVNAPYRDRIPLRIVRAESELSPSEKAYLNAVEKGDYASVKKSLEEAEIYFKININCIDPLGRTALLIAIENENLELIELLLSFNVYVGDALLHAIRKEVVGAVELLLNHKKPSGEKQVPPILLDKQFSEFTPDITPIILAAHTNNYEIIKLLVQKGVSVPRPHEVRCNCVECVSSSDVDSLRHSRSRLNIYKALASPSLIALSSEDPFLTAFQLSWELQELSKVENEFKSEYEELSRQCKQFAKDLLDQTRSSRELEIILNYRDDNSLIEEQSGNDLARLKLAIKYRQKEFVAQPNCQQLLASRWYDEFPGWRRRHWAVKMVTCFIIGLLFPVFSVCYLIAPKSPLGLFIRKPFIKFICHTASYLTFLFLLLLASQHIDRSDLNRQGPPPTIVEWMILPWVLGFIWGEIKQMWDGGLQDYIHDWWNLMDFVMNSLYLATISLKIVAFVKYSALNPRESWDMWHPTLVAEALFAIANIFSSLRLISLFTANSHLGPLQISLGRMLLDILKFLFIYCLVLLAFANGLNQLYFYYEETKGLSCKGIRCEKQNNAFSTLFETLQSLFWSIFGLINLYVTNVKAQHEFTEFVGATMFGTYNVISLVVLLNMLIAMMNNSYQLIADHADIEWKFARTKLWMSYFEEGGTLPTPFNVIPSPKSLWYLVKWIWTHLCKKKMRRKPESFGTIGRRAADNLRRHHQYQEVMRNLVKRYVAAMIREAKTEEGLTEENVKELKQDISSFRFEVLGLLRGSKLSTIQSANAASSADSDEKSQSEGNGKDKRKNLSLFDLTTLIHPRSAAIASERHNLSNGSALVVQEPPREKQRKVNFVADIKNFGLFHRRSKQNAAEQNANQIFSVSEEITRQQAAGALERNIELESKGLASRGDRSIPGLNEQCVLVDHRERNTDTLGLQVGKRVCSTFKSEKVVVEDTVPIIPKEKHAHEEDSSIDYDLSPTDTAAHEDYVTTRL
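Test system: HEK293 cells stably co-expressing mouse TRPC4beta and mu-opioid receptor | Schedule: Fluo4 dye loading 45 min at room temperature, 110 s recording | Measured by: Kinetic Fluo4 calcium fluorescence, 5 s baseline at 1 Hz | Evaluation: B score of integrated ratio | Controls: Buffer (low) and maximal DAMGO (high)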
TRPC4 potent: allosterically enhances the mouse TRPC4 cation channel | HEK293 TRPC4beta/mu-opioid, DAMGO EC20, Fluo-4 Ca2+ flux; stronger effect = higher value | B-score at 10 µM | 310,000 compounds, 0.42% hits | AID 2227;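 active means B-score of calcium response area above 5 SD of library B-scores, with initial fluorescence ratio within 5 SD of library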;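 further: B-score of integrated fluorescence ratio over time as area under calcium response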
TRPC4 block: TRPC4 (mouse) channel inhibition; Q9QUQ5; HEK293 TRPC4beta/mu-opioid, DAMGO-evoked Fluo4 calcium flux; stronger effect = lower value; B-score at 10 µM; 300,000 compounds, 0.39% hits; AID 2247;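 active means B-score over 3 SD under the library average, no early fluorescence shift, positive overall ratio signal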
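Test system – stable TRPC4beta/mu-opioid receptor HEK293 cells · Probe or stimulus – DAMGO, a submaximal dose followed by a maximal one · Dosing – one concentration per compound · Signal – Fluo4 calcium fluorescence by kinetic imaging, 5 s 1 Hz baseline · Evaluation – per-well B score of integrated baseline-normalized Fluo4 ratio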
* marks the source's active call; other numbers are inactive results; i = inactive. An excerpt weighted towards active compounds, which were near 2.3% of everything screened.

SMILES	TRPC6 inhibitor	TRPC6 act	TRPC4 act	TRPC4 potent	TRPC4 block
CCOC(=O)C1(CCc2ccccc2)CCN(Cc2ccc(NC(C)=O)cc2)CC1	i	i	104*	i	i
N#Cc1cc(F)c(N2CCNCC2)cc1Cl	i	i	i	i	i
CCOc1ccc(C(C)=O)cc1Cn1ccsc1=N	i	i	i	i	-5*
Cc1nc2ccc(Cl)cc2c(-c2ccccc2)c1C(=O)O	i	i	i	i	i
N=c1c2c(n(Cc3ccc(Cl)cc3Cl)c3c1CCC3)CCCC2	-5.1*	i	i	i	i
COc1ccccc1N1CCNCC1	i	i	i	i	i
COc1ccc(Br)cc1CNCCc1ccc2c(c1)OCO2	i	i	i	i	i
CCS(=O)(=O)NC(C)c1nnc2n1-c1ccc(Br)cc1C(c1ccccc1Cl)=NC2 (stereo unspecified)	i	i	i	i	i
Clc1cccc(C2NCc3ccccc3-n3cccc32)c1 (stereo unspecified)	i	i	i	i	i
Nc1ccc(Cl)cc1C(=O)c1ccccc1Cl	i	i	i	34*	i
CCOC(=O)C1(c2ccccc2)CCN(CCC(C#N)(c2ccccc2)c2ccccc2)CC1	i	i	94*	i	i
C/C=C(\C)C(=O)OC1C(C)=C2C(C1OC(=O)CCCCC)C(C)(OC(C)=O)CC(OC(=O)CCC)C1(O)C2OC(=O)C1(C)O (stereo unspecified)	-5.8*	i	71*	i	i
O=P(Nc1ccccc1Cl)(c1ccccc1)c1nc2c(s1)CCCC2 (stereo unspecified)	i	i	i	14*	i
C#C[C@@]1(O)CCC2C3CCC4=C/C(=N/OCC(=O)NC(C(=O)NC(CC(C)C)C(=O)O)C(C)C)CC[C@]4(C)C3CC[C@@]21C (stereo partly specified)	i	i	i	i	i
COc1c(C)cc(C(=O)C2CCCN(Cc3ccccn3)C2)cc1C (stereo unspecified)	i	i	i	i	i
CCOC(=O)C1(CCc2ccccc2)CCN(Cc2csc(C(C)=O)c2)CC1	i	i	49*	i	i
COc1ccccc1-n1c(-c2ccccc2)nc2ccccc2c1=O	i	i	i	i	i
CN1CCC(OC(=O)Cc2ccccc2)CC1	i	i	i	i	i
COC(=O)C1=C(c2cccc(OC)c2OC)C[C@@H]2CC[C@H]1N2C(=O)NCc1ccco1	i	i	i	i	i
CCc1ccc(CN2CCN(Cc3cc(Br)ccc3O)CC2)cc1	i	i	i	i	i
COc1ccc(CNCCc2c[nH]c3ccccc23)c(OC)c1C	i	i	182*	i	i
C=C(C)[C@@]12OC3(c4ccccc4)O[C@@H]1C1[C@@H]4O[C@]4(CO)[C@@H](O)[C@]4(O)C(=O)C(C)=C[C@H]4[C@@]1(O3)[C@H](C)[C@H]2OC(=O)/C=C/C=C/c1ccccc1 (stereo partly specified)	i	i	i	i	-6*
CCCN1CCC[C@@H]2Cc3nc(N)ncc3C[C@H]21	i	i	i	11*	i
Clc1ccc(C[n+]2c(-c3ccccc3)cc(-c3ccccc3)cc2-c2ccccc2)cc1	-5.2*	i	i	i	i
CCOC(=O)C1CCCN(c2ccc([N+](=O)[O-])c3nonc23)C1 (stereo unspecified)	i	i	i	i	i
SMILES	TRPC6 inhibitor	TRPC6 act	TRPC4 act	TRPC4 potent	TRPC4 block
CCN(CC)C(=O)c1ccc(NC(=O)c2ccc(-n3cncn3)c([N+](=O)[O-])c2)cc1	i	i	i	i	i
CCC(=O)OC1(c2cccc(C)c2)CC(C)N(C)CC1C (stereo unspecified)	i	i	68*	i	i
COc1ccccc1N1CCN(CCc2ccccc2)CC1	i	i	i	i	i
COc1ccc(CC2C(=O)NC(=O)NC2=O)c(OC)c1	i	i	i	i	i
NC(N)=N/N=C/c1cn(-c2ccccc2)nc1-c1cccs1	i	i	97*	i	i
CN1CCN(Cc2ccc(N)cc2)CC1	i	i	i	i	i
Cc1nn(Cc2ccccc2)c(C)c1C(=O)OCC(=O)Nc1cc(S(C)(=O)=O)ccc1Cl	i	i	i	i	i
CNc1cc(N2CCNCC2)ccc1[N+](=O)[O-]	i	i	i	13*	i
Cc1cc(N2CCNCC2)nc2ccccc12	i	i	i	13*	i
CCOc1c(Cl)cc(CNCCc2c[nH]c3ccccc23)cc1OC	i	i	53*	i	i
C=CCn1c(O)c(N=Nc2c(C)n(C)n(-c3ccccc3)c2=O)c(=O)[nH]c1=S	i	i	45*	i	i
Cc1cccc(OP(=O)(Nc2cccnc2)Oc2cccc(C)c2)c1	i	i	i	11*	i
COc1nc2ccccc2c(=O)n1-c1ccc(Cl)cc1	i	i	i	11*	i
Cc1cc(C)nc(N2Cc3ccccc3C2=N)n1	i	i	i	i	i
COc1ccc(OC)c(N2Cc3ccccc3C2=N)c1	i	i	i	i	-7*
N#Cc1ccc(N2CCNCC2)c(F)c1	i	i	53*	i	i
CCC1=Nc2cc(C(=O)N3CCC4(CC3)OCCO4)ccc2Sc2ccccc21	i	i	i	i	i
CC(C)C[C@H](NC(=O)[C@@H]1CCCN1C(=O)[C@@H](N)Cc1ccc(O)cc1)C(=O)NCC(N)=O	i	i	53*	i	i
COc1ccc2c(c1O)[C@]13CCN(C)[C@H](C2)[C@@H]1CCC(=O)C3	i	i	114*	i	i
COc1ccc(C[C@@H]2c3cc(O)c(OC)cc3CCN2C)cc1O	i	i	i	17*	i
Cc1ccc2c(c1)C1CN(C)CCC1N2C(=O)c1cccnc1Cl (stereo unspecified)	i	i	i	i	i
CCOC(=O)C(C)(CC)NC(=O)CSP(=S)(OCC)OCC (stereo unspecified)	i	i	i	i	i
O=C(Nc1ccccc1)c1cc([N+](=O)[O-])ccc1N1CCNCC1	i	i	i	i	i
O=C(O)Cc1cnc[nH]1	i	i	i	i	i
O=C1C(Cc2cnc[nH]2)NC(=S)N1c1ccccc1 (stereo unspecified)	i	i	i	i	i
